Assay outcomes from PubChem BioAssay.
A selection: hits, their analogues and other compounds. The true share with any hit is near 3.5%.
RGS4 act = potentiators or activators of RGS4. HEK293 M3R/inducible RGS4, carbachol calcium flux Fluo4; active compounds read low. B-score at 10 µM. actives 0.92% (n = 310,000). AID 463111;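 active = B-score of the integrated calcium signal more than 4 SD below the library mean, with starting fluorescence not abnormally high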;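 also: negative B-score means reduced calcium response which marks RGS4 activation or potentiation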
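Also added: carbachol at ECmax as muscarinic agonist stimulus; Assay system: HEK293 cells with stable M3R and inducible RGS4; Timing: overnight RGS4 induction, 30 min dye load 37 °C, 20 min compound RT; Measured by: Fluo4-AM (2 µM) calcium-flux fluorescence, kinetic read.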
MrgX1 allo act = human MrgX1 positive allosteric modulation, primary screen; actives 0.63% (n = 310,000); MrgX1-HEK293, Fluo-4 calcium flux, FDSS; active compounds read high; B-score at 10 µM; Q96LB2;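 active = plate-corrected calcium response at least 3 library SD above typical, normal starting fluorescence, not activating the receptor alone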;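 also: compound read alongside a low EC10 to EC30 dose of BAM8-22 agonist; peak minus trough fluorescence over baseline measured at the second addition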
Target sequence (Q96LB2 whole entry, looked up): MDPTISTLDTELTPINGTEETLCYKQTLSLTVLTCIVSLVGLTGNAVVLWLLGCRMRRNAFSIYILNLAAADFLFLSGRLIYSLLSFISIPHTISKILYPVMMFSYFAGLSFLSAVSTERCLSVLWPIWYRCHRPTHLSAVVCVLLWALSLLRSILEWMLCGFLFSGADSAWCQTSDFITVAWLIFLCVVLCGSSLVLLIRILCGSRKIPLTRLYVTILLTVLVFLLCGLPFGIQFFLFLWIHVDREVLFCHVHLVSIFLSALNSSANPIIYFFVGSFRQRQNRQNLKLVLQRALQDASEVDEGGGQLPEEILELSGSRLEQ
MrgX1 antagonist = human MrgX1 receptor antagonism, primary screen; MRGX1-HEK293 calcium flux, Fluo-4, BAM8-22 antagonism; active compounds read low; B-score at 10 µM; actives 1.3% (n = 310,000); AID 588676;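 active = calcium-response B-score plate-corrected more than 3 library SD below zero, starting fluorescence within 5 deviations, no agonist response on first addition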;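 also: peak minus trough fluorescence over baseline after final BAM8-22 challenge near maximal dose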
RGS4 inh = inhibitors of human RGS4 | HEK293 M3R/RGS4 inducible, Fluo-4 calcium flux; active compounds read high; triggered by carbachol at its EC20 | B-score at 10 µM | AID 463165 | actives 0.45% (n = 310,000) | P49798;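 active = B-score, a plate-corrected calcium signal, over three deviations above library mean, with baseline fluorescence within five deviations of library mean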;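 also: RGS4 expression induced by doxycycline in cells with stable M3 receptor; B-score is computed from the integrated fluorescence ratio over baseline after carbachol; higher B-score means a larger calcium signal and so more RGS4 inhibition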
Target sequence (P49798 whole entry, looked up): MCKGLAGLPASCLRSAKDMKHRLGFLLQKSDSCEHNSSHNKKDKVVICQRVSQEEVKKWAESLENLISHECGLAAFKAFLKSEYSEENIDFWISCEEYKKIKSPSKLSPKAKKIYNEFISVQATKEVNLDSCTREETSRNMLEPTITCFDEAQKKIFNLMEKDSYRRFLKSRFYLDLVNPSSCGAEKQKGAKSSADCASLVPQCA
MrgX1 ag = agonists of human MrgX1 receptor. AID 588627. MrgX1-HEK293 cells, Fluo-4 calcium fluorescence, agonist mode; active compounds read high. Q96LB2. actives 0.44% (n = 310,000). B-score at 10 µM;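 active = calcium response B-score plate-corrected fluorescence ratio at least 3 library SD, with starting fluorescence B-score inside 5 SD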
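Material: MrgX1-expressing HEK293 cells / Dosing: compound as first of three additions / Incubation: overnight seeding, then 1 h dark dye loading / Signal: Fluo-4 NW calcium fluorescence / Evaluation: B-scored fluorescence response ratio / Benchmarks: positive and negative control wells on each plate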
RGS4 inh valid = RGS4 inhibitor validation; HEK293 M3R/RGS4, carbachol calcium Fluo-4 fluorescence; carbachol added at its EC20; 0 = buffer wells, 100 = carbachol control; calcium response, % at 10 µM; shares compounds with RGS4 inh; actives 65% (n = 1,700);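 active = duplicate-averaged calcium response above the buffer-only control mean plus 5 SD of those controls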;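 also: integrated fluorescence ratio F max minus min over baseline F0; higher response in RGS4-induced cells means RGS4 inhibition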
RGS4 uninduced = checks RGS4 inhibitor effects in non-induced HEK293 M3R cells | actives 20% (n = 1,900) | activity (percent), % at 10 µM | AID 493000 | carbachol calcium Fluo-4; submaximal (EC20) carbachol stimulus; buffer wells 0%, carbachol control wells 100% | shares compounds with RGS4 inh; call rule not given here;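 also: RGS4 induction absent so cells express M3R without RGS4; higher means more calcium signal and flags a non-specific hit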
RGS4 inh ctr2 = second counter-screen for RGS4 inhibitors: non-induced cells without carbachol. calcium response (agonist-mode artifact), % at 10 µM. actives 22% (n = 1,900). shares compounds with RGS4 inh. HEK293 M3R/RGS4 non-induced, Fluo-4 calcium, no carbachol; normalised: buffer wells 0%, carbachol wells 100%;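 active = duplicate-averaged calcium rise in uninduced cells above buffer wells' mean plus 5 SD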
* marks the source's active call; other numbers are inactive results; i = inactive; . = no result shown.

SMILES	RGS4 act	MrgX1 allo act	MrgX1 antagonist	RGS4 inh	MrgX1 ag	RGS4 inh valid	RGS4 uninduced	RGS4 inh ctr2
CCOc1cccc(CN2CCCC(C(=O)Nc3cccc(-n4cccn4)c3)C2)c1 (stereo not given)	i	i	i	i	i	.	.	.
CC1=C(C(=O)N2CCOCC2)C(c2ccc(OC(F)F)cc2)NC(=S)N1c1ccccc1 (stereo not given)	i	i	i	i	i	.	.	.
NC(=O)N/N=C/c1ccc(-n2nncc2-c2ccc(Cl)cc2)cc1	i	i	i	6.2*	i	20%*	41%*	i
O=C1CCc2ccccc2N1	i	i	i	i	i	.	.	.
COC(=O)c1ccc(/C=C/C(=O)c2ccc(OC)c(OC)c2)cc1	i	i	i	8.9*	i	7.0%*	44%*	i
Cc1ccc(N2C(=O)c3ccccc3C2C(=O)c2ccc(O)cc2O)cc1 (stereo not given)	i	i	i	i	i	.	.	.
CCCCCCSc1ccc([C@@H]2[C@@H]3C(=O)N(C)C(=O)[C@@H]3[C@]3(C(=O)OC)CCCCN23)cc1OC	i	i	i	i	i	.	.	.
Cc1c(C#N)c(O)n(CCO)c(=O)c1N=Nc1ccc2c(c1)COC2=O	i	i	i	5.2*	i	i	i	18%*
COc1ccc(Nc2nc(N3CCCC3)nc(N3CCCC3)n2)c(OC)c1	i	i	i	i	i	i	i	i
COc1ccc([N+](=O)[O-])cc1/C=N/Nc1nc(N2CCCCC2)nc(N2CCCCC2)n1	i	i	i	4.8*	i	10%*	i	i
CCC1=NN2C(=N)/C(=C\c3ccc(OCCOc4ccc(NC(C)=O)cc4)c(OC)c3)C(=O)N=C2S1	i	i	i	i	i	.	.	.
Cc1ccc(/C=C/C(=O)NCc2ccc3c(c2)OCO3)o1	i	i	i	5.6*	i	10%*	i	i
COc1cccc(C(O)c2nc3ccccc3n2C(C)C)c1OC (stereo not given)	i	i	i	i	i	.	.	.
O=C(NC1CCCC1)C(c1ccncc1)N(C(=O)Cn1nnc(-c2ccccc2F)n1)c1cccc(F)c1 (stereo not given)	i	i	i	i	i	.	.	.
CC1(c2ccccc2)CC(C)(C)N2C(=O)Cc3cccc1c32 (stereo not given)	i	i	i	i	i	.	.	.
Cc1ccc(NC(=O)CN(C)C(=O)Cn2cc(C(F)(F)F)cc(Cl)c2=O)cc1	i	i	i	5.5*	i	i	i	i
COc1ccc(C(=O)/C=C/c2ccc(O)cc2)c(O)c1CC=C(C)C	i	i	i	6.4*	i	19%*	i	i
Nc1c(C(=O)Nc2ccccc2F)sc2nc(-c3cccnc3)ccc12	i	i	i	i	i	.	.	.
COc1ccccc1CN1[C@@H](CC(=O)O)c2cc(F)ccc2S1(=O)=O	i	i	i	i	i	.	.	.
CCOC(=O)/C(=C/Nc1ccc(F)cc1)[N+](=O)[O-]	i	i	i	i	i	.	.	.
COc1ccc(C(c2c(C)[nH]n(-c3ccccc3)c2=O)c2c(C)[nH]n(-c3ccccc3)c2=O)cc1OC	i	i	i	i	i	.	i	i
Cc1cc(SCC(=O)c2ccc3c(c2)OCO3)nc2ccccc12	i	i	i	i	i	.	.	.
O=S(=O)(/N=C(\Sc1ccccc1)c1ccccc1)c1ccc(Cl)cc1	i	i	i	i	i	.	i	27%*
CCOC(=O)c1ccc(N2C(=O)c3n[nH]c(-c4ccco4)c3C2c2ccc([N+](=O)[O-])cc2)cc1 (stereo not given)	i	i	i	i	i	i	i	i
Cc1ccc(C(C[N+](=O)[O-])c2c(-c3ccccc3O)[nH][nH]c2=O)cc1 (stereo not given)	i	i	i	6.3*	i	34%*	68%*	22%*
SMILES	RGS4 act	MrgX1 allo act	MrgX1 antagonist	RGS4 inh	MrgX1 ag	RGS4 inh valid	RGS4 uninduced	RGS4 inh ctr2
O=C(O)CCCN1C(=O)/C(=C\C(Cl)=C\c2ccccc2)SC1=S	i	i	i	15*	i	44%*	i	i
N#Cc1c(-c2ccccc2)c(-c2ccccc2)nn(CC(=O)NNC(=O)Nc2ccc(Cl)c(Cl)c2)c1=O	i	i	i	6.5*	i	28%*	i	i
O=C(CN1CCN(C/C=C/c2ccccc2)CC1)NCc1ccccc1	i	i	i	i	i	.	.	.
Cc1nn(C(C)C(=O)NCCN2CCCC2)c(=O)c2c1sc1ccccc12 (stereo not given)	i	i	i	i	i	.	.	.
CCN1C(=O)/C(=C\c2ccncc2)SC1=Nc1ccc(C)c(C)c1	i	i	i	8.2*	i	30%*	i	i
CCOC(=O)C1(Cc2cccc(F)c2)CCN(C(=O)c2cnccn2)CC1	i	i	i	i	i	.	.	.
Cc1ccc(-c2cn(-c3ccccc3)c(SCC(N)=O)n2)cc1C	i	i	i	4.7*	i	9.5%*	i	i
COC(=O)C1=CN(C2CC2)C=C(C(=O)OC)C1c1ccc(C(=O)OC)cc1	i	i	i	i	i	.	.	.
NS(=O)(=O)c1cccc(NC(=O)COC(=O)c2cc(-c3ccc(Cl)cc3)nc3ccccc23)c1	i	i	i	5.6*	i	14%*	i	i
CC/C(=N\Nc1ccc([N+](=O)[O-])cc1)c1ccccc1	i	i	i	i	i	.	.	.
COc1ccc(OC)c(CN2CCN(C(=O)c3cccc(S(=O)(=O)Nc4ccccc4OC)c3)CC2)c1	i	i	i	i	i	.	.	.
Cn1cnnc1SCCNS(=O)(=O)c1cccc([N+](=O)[O-])c1	i	i	i	i	i	.	.	.
CCOC(=O)CSC1=NC(=O)/C(=C/c2ccc(Br)cc2)S1	i	i	i	i	i	.	36%*	i
CCOC(=O)c1c(NC(=O)CN2CCOCC2)sc2c1CCCC2=O	i	i	i	i	i	.	.	.
O=C(Cc1cccs1)N1CCC(c2nc3c(nnn3Cc3ccc(F)cc3)c(=O)[nH]2)CC1	i	i	i	i	i	i	i	i
CC(=O)Nc1ccc(NCC(=O)c2ccccc2)cc1	i	i	i	i	i	.	.	.
COc1ccc(N(CC(=O)NCc2ccccc2Cl)S(=O)(=O)c2c(C)noc2C)cc1	i	i	i	i	i	.	.	.
